One test deals with T1, Caspase-7 (Homo sapiens, UniProt P55210).
T1 sequence (P55210 whole entry): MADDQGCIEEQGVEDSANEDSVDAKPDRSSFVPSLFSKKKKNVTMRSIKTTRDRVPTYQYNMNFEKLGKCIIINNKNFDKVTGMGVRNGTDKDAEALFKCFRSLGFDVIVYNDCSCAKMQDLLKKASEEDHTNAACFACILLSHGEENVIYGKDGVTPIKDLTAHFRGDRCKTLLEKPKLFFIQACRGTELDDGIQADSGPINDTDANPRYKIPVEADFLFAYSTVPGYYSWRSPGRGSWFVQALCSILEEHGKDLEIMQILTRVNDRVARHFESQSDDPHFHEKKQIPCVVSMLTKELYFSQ
Nature of the test: Inhibition of caspase 7. The method in brief: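 Inhibitor in DMSO (final 5 pM–500 µM, single doses) preincubated 10 min, then Ac-DEVD-AMC (final 10 µM) reacted 10 min. Cleaved AMC quantified by fluorescence; IC50 by nonlinear regression.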

For another test, the target named is Caspase-8 (Homo sapiens, UniProt Q14790). Nature of the test: Inhibition of caspase 8. An outline of the steps:
(§1)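 Recombinant human caspase-1, -6 or -8 at 0.5 units per assay, preincubated 10 min at 37 °C with compound in DMSO at single doses from 5 pM to 500 µM. Fluorogenic AMC substrate then added at 10 µM final (caspase-1 Ac-YVAD-AMC, caspase-6 Ac-VEID-AMC, caspase-8 Ac-IETD-AMC) for a further 10 min. Read-out was AMC fluorescence. IC50 taken by nonlinear regression.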

In test [1] the test system is HUVEC. Nature of the test: Inhibition of caspase 3 processing in apoptotic HUVEC at 10 uM. Type of test: functional, cell-based. Particulars: Homo sapiens. The method in brief:
(§2)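 HUVEC grown on gelatin-coated dishes in RPMI-1640 with 15% calf serum, heparin and pituitary extract. Cells were preincubated 30 min with compound. Apoptosis was then induced by growth-factor withdrawal (RPMI-1640 alone), with compound present, for 8 h at 37 °C. Lysates (30 µg) were run on 15% SDS-PAGE Western blots for processed caspase-3 (p17/p12), caspase-8, caspase-9, cleaved PARP ([…]) and lamin A/C. Z-VAD-fmk served as full-inhibition control and β-actin as loading control.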

Test [2] relates to HUVEC. Nature of the test: Inhibition of caspase 8 processing in apoptotic HUVEC at 50 uM. Particulars: Homo sapiens. Type of test: functional, cell-based. The method in brief: as §2
Test [3] concerns HUVEC. Nature of the test: Inhibition of caspase 8 processing in apoptotic HUVEC at 100 uM. Type of test: functional, cell-based. Particulars: Homo sapiens. The method in brief: as §2
Test [4] concerns HUVEC. Nature of the test: Inhibition of caspase 9 processing in apoptotic HUVEC at 50 uM. Format: functional, cell-based. Particulars: Homo sapiens. An outline of the steps: as §2
In test [5] the test system is HUVEC. Nature of the test: Inhibition of caspase 9 processing in apoptotic HUVEC at 100 uM. Format: functional, cell-based. Particulars: Homo sapiens. An outline of the steps: as §2
Test [6] has as its target T2, Caspase-3 (Homo sapiens, UniProt P42574).
T2 sequence (P42574 whole entry): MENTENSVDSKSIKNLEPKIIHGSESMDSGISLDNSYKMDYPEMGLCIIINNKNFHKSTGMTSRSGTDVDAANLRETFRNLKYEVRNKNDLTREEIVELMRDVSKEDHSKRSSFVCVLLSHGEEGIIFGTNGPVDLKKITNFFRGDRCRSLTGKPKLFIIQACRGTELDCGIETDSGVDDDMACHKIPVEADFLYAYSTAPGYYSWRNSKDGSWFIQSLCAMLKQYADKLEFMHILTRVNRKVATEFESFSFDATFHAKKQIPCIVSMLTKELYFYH
Nature of the test: Binding affinity to human caspase 3. The method in brief: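 Recombinant full-length human caspase-3 (1 unit/assay, 0.5 pM) preincubated 10 min at 37 °C with isatin in DMSO (single doses, 5 pM–500 µM) in 25 mM HEPES pH 7.5, 0.1% CHAPS, 50 mM KCl, 5 mM β-mercaptoethanol. Ac-DEVD-AMC (10 µM final) then added for 10 min. IC50 by nonlinear regression, converted to Ki = IC50/(1+[S]/KM). Mean of three assays.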

In another test the target is T3, Caspase-1 (Homo sapiens, UniProt P29466).
T3 sequence (P29466 whole entry): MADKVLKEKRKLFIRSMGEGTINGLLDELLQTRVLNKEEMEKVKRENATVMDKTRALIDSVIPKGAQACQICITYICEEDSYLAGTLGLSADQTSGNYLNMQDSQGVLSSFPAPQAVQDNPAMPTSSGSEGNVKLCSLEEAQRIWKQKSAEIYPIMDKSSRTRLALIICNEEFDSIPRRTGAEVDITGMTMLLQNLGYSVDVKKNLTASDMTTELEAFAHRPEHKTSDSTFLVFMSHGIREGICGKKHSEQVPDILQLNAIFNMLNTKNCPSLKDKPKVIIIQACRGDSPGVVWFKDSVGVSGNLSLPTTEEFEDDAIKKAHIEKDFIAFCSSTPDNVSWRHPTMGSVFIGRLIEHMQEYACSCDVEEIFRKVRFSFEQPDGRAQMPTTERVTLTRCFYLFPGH
Nature of the test: Inhibition of caspase 1. The method in brief:
as §1

Test [7] addresses T2, Caspase-3. Nature of the test: Inhibition of caspase 3. An outline of the steps:
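Recombinant human caspases (0.5 units/assay) preincubated 10 min at 37 °C with isatin in DMSO (single doses, 5 pM–500 µM). The buffer for all was 0.1% CHAPS, 100 mM NaCl, 2 mM EDTA, 10% sucrose, with 20 mM HEPES pH 7.4. Caspase-1 used 100 mM HEPES and β-mercaptoethanol, and caspase-7 used β-mercaptoethanol. AMC substrates at 10 µM for 10 min: YVAD (caspase-1), DEVD (caspase-3/-7), VEID (caspase-6), IETD (caspase-8). IC50 by nonlinear regression.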

Another test concerns the target T4, Caspase-6 (Homo sapiens, UniProt P55212).
T4 sequence (P55212 whole entry): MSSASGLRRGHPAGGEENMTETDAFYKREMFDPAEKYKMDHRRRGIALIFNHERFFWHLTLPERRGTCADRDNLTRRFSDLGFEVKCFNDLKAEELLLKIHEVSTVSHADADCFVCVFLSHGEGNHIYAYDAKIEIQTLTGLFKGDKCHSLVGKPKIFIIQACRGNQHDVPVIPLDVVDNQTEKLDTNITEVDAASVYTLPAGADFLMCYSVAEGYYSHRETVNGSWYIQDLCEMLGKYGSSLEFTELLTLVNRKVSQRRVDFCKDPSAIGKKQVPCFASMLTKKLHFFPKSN
Nature of the test: Inhibition of caspase 6. An outline of the steps:
as §1

Test [8] deals with HUVEC. Nature of the test: Inhibition of PARP cleavage in apoptotic HUVEC at 100 uM. Particulars: Homo sapiens. Type of test: functional, cell-based. An outline of the steps: as §2
The subject of test [9] is HUVEC. Nature of the test: Inhibition of lamin A/C cleavage in apoptotic HUVEC at 100 uM. Format: functional, cell-based. Particulars: Homo sapiens. The method in brief: as §2
Test [10] deals with T2, Caspase-3. Nature of the test: Inhibition of caspase 3 in neutrophils.

Each structure is given as a SMILES string. Calls of active or inactive are those of the source. The calls are words filed in the database; no cut-off is given here.

2 compounds from ChEMBL document CHEMBL1137328, “5-pyrrolidinylsulfonyl isatins as a potential tool for the molecular imaging of caspases in apoptosis” (J Med Chem, 2006) can be followed below.

Chain of Caspase-8 (Q14790 217-374 limits assumed): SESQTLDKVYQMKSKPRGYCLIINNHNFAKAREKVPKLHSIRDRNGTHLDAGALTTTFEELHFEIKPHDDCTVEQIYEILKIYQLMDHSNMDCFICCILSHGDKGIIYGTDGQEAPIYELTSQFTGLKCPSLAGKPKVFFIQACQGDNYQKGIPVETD
Chain of Caspase-8 (Q14790 385-479 limits assumed): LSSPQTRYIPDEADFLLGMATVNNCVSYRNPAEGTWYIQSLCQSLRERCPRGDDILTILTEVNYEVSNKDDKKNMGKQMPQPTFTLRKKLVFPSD

What is called IC50 is the concentration that inhibits the measured activity by half. The Ki is a dissociation constant, usually derived from enzyme kinetics or from competition with a known ligand. On to `COC[C@@H]1CCCN1S(=O)(=O)c1ccc2c(c1)C(=O)C(=O)N2Cc1ccc(OCCF)cc1`, for which the IC50 was 0.0933 µM on Caspase-7; over 25 µM on Caspase-8; over 25 µM at Caspase-1; 0.0364 µM on Caspase-3 [7]; over 25 µM on Caspase-6. Further, the outcome with HUVEC [1], in the test with HUVEC [2], in the test with HUVEC [3], in the test with HUVEC [4], in the test on HUVEC [5] and with HUVEC [8] was Active. Moreover, the outcome in the test with HUVEC [9] was Active. Moreover, the affinity on Caspase-3 [6] corresponds to a Ki of 0.0179 µM.
In the case of `CN1C(=O)C(=O)c2cc(S(=O)(=O)N3CCC[C@H]3COc3ccccc3)ccc21`, the IC50 is 0.19 µM against Caspase-7; over 500 µM against Caspase-8; 10 µM at Caspase-3 [10]; over 500 µM against Caspase-1; 0.114 µM against Caspase-3 [7]; over 500 µM against Caspase-6. On Caspase-3 [6], this compound yielded a Ki of 0.0561 µM.
